Reference: PMC7383886 (Diabetes, Obesity & Metabolism, 2020)

Columns and labels:
[1] = test system: patients with type 2 diabetes inadequately controlled on metformin; test: HbA1c, phase 2 trial LIBERATE 204; assay type: in vivo, human
How it was run: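 HbA1c was assessed at week 17, after 16 weeks of double-blind sc treatment on background metformin. Dosing was 4 mg weekly for 4 weeks, 8 mg on day 29, then the assigned dose every 28 days; placebo was matched. The proportion reaching HbA1c <53 mmol/mol (<7%) was compared with placebo by Fisher's exact test in the full analysis set.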

[2] = test system: patients with type 2 diabetes inadequately controlled on metformin; test: Fasting plasma glucose; assay type: in vivo, human; details: mean (SD)
How it was run: (§1)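 Adults 18–<75 y with T2D on stable metformin (≥1500 mg/d or maximum tolerated dose) had HbA1c 53–86 mmol/mol and BMI <40. They received double-blind sc test compound or placebo (0.53 mL prefilled syringe): 4 mg weekly on days 1, 8, 15 and 22, 8 mg on day 29, then the assigned dose on days 57 and 85. Measured at baseline and week 17 in the full analysis set; change analysed by MMRM (LS means, 95.1% CIs).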

[3] = test system: patients with type 2 diabetes inadequately controlled on metformin; test: Seven-point glucose profile; assay type: in vivo, human; details: full analysis set n = 52, mean (SD)
How it was run: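 Patients self-measured glucose with a provided glucometer for a seven-point profile: 90 min pre- and postprandial readings plus bedtime, recorded in a diary. Mean daily glucose was derived from this profile. Dosing was double-blind sc, with metformin continued: 4 mg weekly ×4, 8 mg on day 29, then the assigned monthly dose on days 57 and 85. Full analysis set; change to week 17 analysed by MMRM with 95.1% CIs.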

[4] = test system: patients with type 2 diabetes inadequately controlled on metformin; test: Body weight, LIBERATE 204; assay type: in vivo, human; details: mean (SD)
How it was run: as §1

[5] = test system: patients with type 2 diabetes inadequately controlled on metformin; test: Treatment-emergent adverse events and hypoglycaemia, LIBERATE 204; assay type: in vivo, human
How it was run: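 Safety set comprised all patients receiving any study drug, grouped by treatment actually received; analysed descriptively. TEAEs were adverse events starting or worsening on or after the first dose. Hypoglycaemia AEs required confirmed blood glucose <3.9 mmol/L (<70 mg/dL), coded by MedDRA 16.1. Injection-site reactions and symptomatic hypoglycaemic episodes came from patient diaries. Dosing was double-blind sc on background metformin.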

[6] = test system: patients with type 2 diabetes inadequately controlled on metformin; test: Anti-efpeglenatide antibodies, enzyme-linked immunosorbent assay; assay type: in vivo, human; details: log 2-expressed titre of at least 2
How it was run: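 Anti-drug antibodies in patient blood samples were detected by ELISA with an absorbance plate read-out, validated at a central laboratory. Treatment-emergent antibodies were evaluated in the safety set of patients on double-blind sc dosing with background metformin.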

[7] = test system: patients with type 2 diabetes inadequately controlled on metformin; test: Neutralizing antibodies, cell-based cAMP-Glo assay; assay type: in vivo, human; details: any patient at any time
How it was run: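 Neutralizing activity of anti-drug antibodies in patient samples was tested in a cell-based assay. Antibody-mediated inhibition of intracellular cAMP was read by cAMP-Glo luminescence; the assay was validated at a central laboratory. Patients received double-blind sc test compound or placebo.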

[8] = test system: patients with type 2 diabetes inadequately controlled on metformin; test: Vital signs, LIBERATE 204; assay type: in vivo, human; details: any post-baseline time point from week 2 to week 17 or at follow-up (week 23)
[9] = test system: patients with T2D who were drug-naïve or on metformin; details: 4 mg once weekly; 12 weeks; EXCEED; cited from earlier work
[10] = 8 mg once monthly sc, full analysis set n = 52
[11] = 12 mg once monthly sc, full analysis set n = 52
[12] = 16 mg once monthly sc, full analysis set n = 52
[13] = overall (8, 12 and 16 mg once monthly sc), full analysis set n = 156
[14] = 8 mg once monthly sc, safety set n = 52
[15] = 12 mg once monthly sc, safety set n = 52
[16] = 16 mg once monthly sc, safety set n = 53
[17] = overall (8, 12 and 16 mg once monthly sc), safety set n = 157

## efpeglenatide
[1]; [10]
  Patients with HbA1c <53 mmol/mol (7%) at Week 17: 26 (50.0) n (%)
[1]; [11]
  Patients with HbA1c <53 mmol/mol (7%) at Week 17: 26 (50.0) n (%)
[1]; [12]
  Patients with HbA1c <53 mmol/mol (7%) at Week 17: 24 (46.2) n (%)
[1]; [13]
  Patients with HbA1c <53 mmol/mol (7%) at Week 17: 76 (48.7) n (%)
[2]; [10]
  FPG at Week 17: 7.86 (2.28) mmol/L
[2]; [11]
  FPG at Week 17: 8.09 (2.28) mmol/L
[2]; [12]
  FPG at Week 17: 7.76 (1.93) mmol/L
[2]; [13]
  FPG at Week 17: 7.90 (2.16) mmol/L
[3]; 8 mg once monthly sc
  Mean daily glucose at Week 17: 8.76 (2.13) mmol/L
[3]; 12 mg once monthly sc
  Mean daily glucose at Week 17: 8.89 (2.50) mmol/L
[3]; 16 mg once monthly sc
  Mean daily glucose at Week 17: 8.49 (1.43) mmol/L
[4]; [10]
  Body weight at Week 17: 89.98 (18.12) kg
[4]; [11]
  Body weight at Week 17: 91.87 (15.31) kg
[4]; [12]
  Body weight at Week 17: 85.72 (15.58) kg
[4]; [13]
  Body weight at Week 17: 89.26 (16.49) kg
[5]; [14]
  Any TEAE: 43 (82.7) n (%)
  Any TEAE leading to discontinuation: 6 (11.5) n (%)
  Injection-site reaction: 4 (7.7) n (%)
  SAEs: Any: 0 (0.0) n (%)
  SAEs: GI disorders: 0 (0.0) n (%)
  SAEs: Injury, poisoning and procedural complications: 0 (0.0) n (%)
  SAEs: Neoplasms: benign, malignant and unspecified: 0 (0.0) n (%)
  SAEs: Nervous system disorders: 0 (0.0) n (%)
  SAEs: Psychiatric disorders: 0 (0.0) n (%)
  TEAE: Diarrhoea: 9 (17.3) n (%)
  TEAE: GI disorders: 26 (50.0) n (%)
  TEAE: Nausea: 14 (26.9) n (%)
  TEAE: Vomiting: 8 (15.4) n (%)
[5]; [15]
  Any TEAE: 43 (82.7) n (%)
  Any TEAE leading to discontinuation: 7 (13.5) n (%)
  Injection-site reaction: 4 (7.7) n (%)
  SAEs: Any: 5 (9.6) n (%)
  SAEs: GI disorders: 1 (1.9) n (%)
  SAEs: Injury, poisoning and procedural complications: 1 (1.9) n (%)
  SAEs: Neoplasms: benign, malignant and unspecified: 1 (1.9) n (%)
  SAEs: Nervous system disorders: 1 (1.9) n (%)
  SAEs: Psychiatric disorders: 1 (1.9) n (%)
  TEAE: Diarrhoea: 8 (15.4) n (%)
  TEAE: GI disorders: 29 (55.8) n (%)
  TEAE: Nausea: 24 (46.2) n (%)
  TEAE: Vomiting: 13 (25.0) n (%)
[5]; [16]
  Any TEAE: 43 (81.1) n (%)
  Any TEAE leading to discontinuation: 8 (15.1) n (%)
  Injection-site reaction: 2 (3.8) n (%)
  SAEs: Any: 3 (5.7) n (%)
  SAEs: GI disorders: 0 (0.0) n (%)
  SAEs: Injury, poisoning and procedural complications: 1 (1.9) n (%)
  SAEs: Neoplasms: benign, malignant and unspecified: 1 (1.9) n (%)
  SAEs: Nervous system disorders: 1 (1.9) n (%)
  SAEs: Psychiatric disorders: 0 (0.0) n (%)
  TEAE: Diarrhoea: 11 (20.8) n (%)
  TEAE: GI disorders: 31 (58.5) n (%)
  TEAE: Nausea: 23 (43.4) n (%)
  TEAE: Vomiting: 17 (32.1) n (%)
[5]; any group
  Hypoglycaemia TEAEs (blood glucose ≤3.9 mmol/L [≤70 mg/dL]): No hypoglycaemia TEAEs
[5]; during the study
  AEs of acute or chronic pancreatitis: No AEs of acute or chronic pancreatitis were reported
  Deaths: No deaths
[5]; [17]
  Any TEAE: 129 (82.2) n (%)
  Any TEAE leading to discontinuation: 21 (13.4) n (%)
  Injection-site reaction: 10 (6.4) n (%)
  SAEs: Any: 8 (5.1) n (%)
  SAEs: GI disorders: 1 (0.6) n (%)
  SAEs: Injury, poisoning and procedural complications: 2 (1.3) n (%)
  SAEs: Neoplasms: benign, malignant and unspecified: 2 (1.3) n (%)
  SAEs: Nervous system disorders: 2 (1.3) n (%)
  SAEs: Psychiatric disorders: 1 (0.6) n (%)
  TEAE: Diarrhoea: 28 (17.8) n (%)
  TEAE: GI disorders: 86 (54.8) n (%)
  TEAE: Nausea: 61 (38.9) n (%)
  TEAE: Vomiting: 38 (24.2) n (%)
[6]; [14]
  Antibody formation: Treatment-emergent (titre ≥2): 5 (9.6) n (%)
[6]; [15]
  Antibody formation: Treatment-emergent (titre ≥2): 6 (11.5) n (%)
[6]; [16]
  Antibody formation: Treatment-emergent (titre ≥2): 4 (7.5) n (%)
[7]
  Neutralizing antibodies: no neutralizing antibodies were detected
[8]
  Mean changes from baseline in heart rate, temperature, systolic blood pressure or diastolic blood pressure: no meaningful mean changes
[9]
  HbA1c reduction from baseline compared with once-daily liraglutide: non‐inferior
